Experimental data: the RNAGym collection of RNA variant scans (doi:10.1126/science.aae0568)
Variants at the floor of the assay were thinned out.

B1: tRNA (parent)
chain: GUUCCGUUGGCGUAAUGGUAACGCGUCUCCCUCCUAAGGAGAAGACUGCGGGUUCGAGUCCCGUACGGAACG

Variants of: B1
Test: yeast fitness relative to wild type (ratio to wild type); higher = fitter; tRNA-Arg(CCU), competitive growth, 37 C, YPD
In short: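 Genotype frequency changes were the basis for Darwinian fitness relative to wild type. The frequencies came from 100-nucleotide paired-end sequencing of gene amplicons from the start population and each end population of pooled yeast strains with tRNA-Arg(CCU) gene variants at the native locus. Competition ran in YPD at 37°C for 24 hours in six replicates, genotypes needed ≥ 100 starting reads, and estimates < 0.5 were set to 0.5.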
For C22G A36C G68C, the yeast fitness was ≤ 0.5. For C22G C24G C55G, the yeast fitness was ≤ 0.5. In the case of C22G G44C C55U, the yeast fitness is reported as 0.564. With A21C C34U U64A the yeast fitness was ≤ 0.5. For A21U A42G U59A C60A A69U, the yeast fitness was ≤ 0.5. For A21U C66A, the yeast fitness was 0.574. In the case of A21G G56A, the yeast fitness is reported as 1.08. In the case of C22G C31G C62U G68C, the yeast fitness is reported as ≤ 0.5. A21U G44A showed a yeast fitness of 0.782. For A21U A42U G44C C60G C62G, the yeast fitness was ≤ 0.5. With A21U C49U U54A the yeast fitness was ≤ 0.5. With A21G C27U A69U the yeast fitness was 0.772. In the case of C22G C31U C49U C61A, the yeast fitness is reported as ≤ 0.5. For A21U C46G U47C G56A C60A, the yeast fitness was ≤ 0.5. For A21U C61A G67A, the yeast fitness was ≤ 0.5. Variant A21G G58C U59C has a yeast fitness of 0.961. In the case of A21G A40G C49G U59G G67C, the yeast fitness is reported as ≤ 0.5. With A21G C61G C62U the yeast fitness was ≤ 0.5. With C22G C29A the yeast fitness was 0.662. For C22A A40C G50C G67C, the yeast fitness was ≤ 0.5. With A21G C49U U59G the yeast fitness was 0.619. With A21C G63C the yeast fitness was 0.779. C22G C31G C49U U54G showed a yeast fitness of 0.568. A21C C34U A65G showed a yeast fitness of 0.532. With C22A U35A G58A the yeast fitness was ≤ 0.5. With A21U G38C A43U G50A A65C the yeast fitness was ≤ 0.5. With C22A C31A U53C A57C C60U the yeast fitness was ≤ 0.5. In the case of C22G G23C A42U C62A, the yeast fitness is reported as ≤ 0.5. In the case of C22A A45C, the yeast fitness is reported as 0.665. With A21G A36G A42U the yeast fitness was 0.75. Work on A21G U47C C49U yielded a yeast fitness of 0.773. Variant C22G C34U has a yeast fitness of 0.696. In the case of C22G C27G C31G, the yeast fitness is reported as 0.571. With C22G G48C G67C the yeast fitness was ≤ 0.5. With C22G C49G C66A the yeast fitness was ≤ 0.5. In the case of C22G C24A C27U U59A, the yeast fitness is reported as ≤ 0.5. Work on A21G C27U yielded a yeast fitness of 1.03. With A21G C27G the yeast fitness was 0.562. For A21G C27A, the yeast fitness was 0.757. In the case of A21U C30G C31U G48C, the yeast fitness is reported as 0.753. A21U A40C gave a yeast fitness of 0.727. With A21U C49G the yeast fitness was 0.618. With C22G A37G A45C G51U the yeast fitness was ≤ 0.5. Variant A21U C22A G50C has a yeast fitness of 0.575. With A21G C27G C33G the yeast fitness was ≤ 0.5. For C22A C24G A36C, the yeast fitness was ≤ 0.5. For A21U G44C G58A A65G, the yeast fitness was ≤ 0.5. For A21G C22A G63C G67A, the yeast fitness was ≤ 0.5. Work on C22G C24A G38A yielded a yeast fitness of 0.544. In the case of A21G U32C A65U G68A, the yeast fitness is reported as 0.63. With A21G C31G C33G the yeast fitness was ≤ 0.5. Variant C22G C31U C61G has a yeast fitness of 0.614. With C22G A42G C60A the yeast fitness was ≤ 0.5. With A21G U35C C66A the yeast fitness was ≤ 0.5. A21G C34G A40G showed a yeast fitness of 0.572. C22G C27G showed a yeast fitness of 0.597. For A21U C22U A43G, the yeast fitness was ≤ 0.5. In the case of C22G C24U A43C A70U, the yeast fitness is reported as ≤ 0.5. For C22A C29G G58A G67C, the yeast fitness was ≤ 0.5. In the case of C22G C49G C62G, the yeast fitness is reported as ≤ 0.5. C22G C49U C62G showed a yeast fitness of 0.558. With A21U C34G G51C G63C A65C the yeast fitness was ≤ 0.5. With A21G A37C A57C G58A the yeast fitness was ≤ 0.5. Work on A21U C55G yielded a yeast fitness of 0.527. With C22G C27U C62A A65G the yeast fitness was ≤ 0.5. With A21U U28A A40U C55A A70G the yeast fitness was ≤ 0.5. In the case of C22A C24G U32C C34U, the yeast fitness is reported as ≤ 0.5. For C22A C29U U53A C66U, the yeast fitness was ≤ 0.5. For A21G G23A A40C G52A, the yeast fitness was ≤ 0.5. In the case of C22G A45C C61U A65G, the yeast fitness is reported as ≤ 0.5. C22A C29U C55U gave a yeast fitness of 0.579. A21U A37U C60G gave a yeast fitness of 0.608. A21G U32C U59G C61U C66U A70C gave a yeast fitness of 0.572. With C22G C27U U35C G39C A42C G48A the yeast fitness was ≤ 0.5. For C22A C31U C34G, the yeast fitness was 0.536. With C22G C29G C46U G63A A70U the yeast fitness was ≤ 0.5. In the case of C22G G25C U35C A37G A65U, the yeast fitness is reported as ≤ 0.5. For A21G U35G A57C G67C, the yeast fitness was ≤ 0.5. In the case of C22G C34A A42G C66A, the yeast fitness is reported as ≤ 0.5. A21G G68U gave a yeast fitness of 1.07. A21G G68C gave a yeast fitness of 0.949. In the case of A21U U35C G51C, the yeast fitness is reported as ≤ 0.5. For A21G U47G, the yeast fitness was 0.525. Variant A21G A69U has a yeast fitness of 1.07. In the case of A21U C29U C31U U54C A70G, the yeast fitness is reported as ≤ 0.5. For C22G G25A G41C A57U, the yeast fitness was ≤ 0.5. With C22G C24A G38A G44C U59A the yeast fitness was ≤ 0.5. C22G C49G G68C showed a yeast fitness of 0.529. Work on C22G A36C U47A yielded a yeast fitness of 0.552. Work on A21G A36C yielded a yeast fitness of 0.557. For A21G C29U, the yeast fitness was 0.944. In the case of C22A A45C U54C, the yeast fitness is reported as 0.522. Variant C22A U35G has a yeast fitness of 0.631. With A21U C24G C49A U54G the yeast fitness was 0.56. A21U G67C gave a yeast fitness of 0.645. Work on A21U G67U yielded a yeast fitness of 0.742. With C22A U26A C29G C34G G50C U64C the yeast fitness was ≤ 0.5. In the case of C22G C27G C29G C34A A43U, the yeast fitness is reported as ≤ 0.5. A21G A37G gave a yeast fitness of 0.692. With A21G C31U C49U the yeast fitness was 0.97. Work on C22A C33G A43C yielded a yeast fitness of 0.55. In the case of A21U U54A C61U, the yeast fitness is reported as ≤ 0.5. A21C G67A gave a yeast fitness of 0.8. For C22A U28C G67A, the yeast fitness was 0.538. In the case of A21U C22U G48C A65G C66U, the yeast fitness is reported as ≤ 0.5. Work on C22A C24A yielded a yeast fitness of 0.54. With A21C U47A C60U G67C the yeast fitness was ≤ 0.5. With A21U C34G G56A the yeast fitness was ≤ 0.5. Variant C22G C27G C31G C49U C61G A69U has a yeast fitness of 0.534. For C22A G23A C33U A42U A69U, the yeast fitness was ≤ 0.5. In the case of A21C G25C, the yeast fitness is reported as 0.896. With A21G U59C the yeast fitness was 0.883. In the case of C22A C27G G38C A43C C66U A69G, the yeast fitness is reported as ≤ 0.5. With A21G C46U G56C A69U the yeast fitness was ≤ 0.5. With C22G C34A G58A C66A the yeast fitness was ≤ 0.5. With A21C C60G C62G A70C the yeast fitness was ≤ 0.5. Variant A21C C30G A69C has a yeast fitness of 0.542. A21C U26A C27G showed a yeast fitness of 0.581. In the case of C22G C33G A36U, the yeast fitness is reported as ≤ 0.5. With C22A G39C A43U U53C U54A the yeast fitness was ≤ 0.5. Work on A21U G68U yielded a yeast fitness of 0.752. Work on A21U G48C C55A C66G G67C yielded a yeast fitness of 0.526. In the case of A21U A37U A40U G50C, the yeast fitness is reported as ≤ 0.5. Work on A21C U35C yielded a yeast fitness of 0.856. Variant A21G A40G C55A has a yeast fitness of 0.535. In the case of C22G A40C, the yeast fitness is reported as 0.68. With C22A U26A the yeast fitness was 0.949. In the case of C22A G50C A65G, the yeast fitness is reported as ≤ 0.5. For C22A C30U C31G A57C A65C A70C, the yeast fitness was ≤ 0.5. With A21G C61A G67A the yeast fitness was 0.532. For A21C G39A A65C, the yeast fitness was ≤ 0.5. For C22G A45G C49U A70U, the yeast fitness was ≤ 0.5. Work on A21G G56U G58C yielded a yeast fitness of 0.661. For C22A U32C A37C A65G, the yeast fitness was ≤ 0.5. With A21G C27G A42U the yeast fitness was ≤ 0.5. With C22G C34A G67U the yeast fitness was ≤ 0.5. For C22G C27G U59C C62U G68U, the yeast fitness was 0.529. For A21G A36G G38C G50A, the yeast fitness was ≤ 0.5. For C22G C34A A36U, the yeast fitness was 0.656. With C22G C31G G67A the yeast fitness was 0.615. In the case of A21U C24G U28A U59A, the yeast fitness is reported as ≤ 0.5. Variant A21G A70G has a yeast fitness of 0.992. C22A U26A C66U showed a yeast fitness of 0.582. With C22A C31G G41C G63C A70U the yeast fitness was ≤ 0.5. With A21U C22G U59C the yeast fitness was ≤ 0.5. For A21U G48C C55A C66U, the yeast fitness was ≤ 0.5. With C22G C55U U59A A65C the yeast fitness was ≤ 0.5. Variant C22G A45C G52C A57U has a yeast fitness of 0.549. For A21U C27G C33U C34A C66U, the yeast fitness was ≤ 0.5. A21G G44C A69U gave a yeast fitness of 0.681. For A21U C33U G38A A45U C62U, the yeast fitness was ≤ 0.5. With A21G C24G A37U C66U the yeast fitness was ≤ 0.5. For C22A C31G U35C, the yeast fitness was ≤ 0.5. With A21U G23A A37U the yeast fitness was ≤ 0.5. With A21U C24U A37U G51U the yeast fitness was ≤ 0.5. Work on C22A A65U yielded a yeast fitness of 0.849. With A21U C31G A40U G50C C61A C66U the yeast fitness was 0.513. C22A C61A showed a yeast fitness of 0.611. For C22G C27G U59C C61U C62U G68U, the yeast fitness was ≤ 0.5. In the case of C22A C60A, the yeast fitness is reported as 0.659. In the case of A21U U28G G56A, the yeast fitness is reported as ≤ 0.5. Variant C22G C29A A45U has a yeast fitness of 0.615. Work on A21U C30A yielded a yeast fitness of 0.757. Work on A21G G23A C27U C66U yielded a yeast fitness of 0.533. For A21U A40C A42U C49U G50C G63A C66U, the yeast fitness was ≤ 0.5. Work on C22G G44C A70C yielded a yeast fitness of 0.553. A21C C66A showed a yeast fitness of 0.527.
